Measured values taken from ChEMBL document CHEMBL1142961, “Novel selective inhibitors of the zinc plasmodial aminopeptidase PfA-M1 as potential antimalarial agents” (J Med Chem, 2007).

How the values were obtained:
[1] = biological target: T1, Aminopeptidase N (Plasmodium falciparum FcB1/Columbia, UniProt O96935); test: Inhibition of Plasmodium falciparum FcB1 M1 aminopeptidase
T1 sequence (O96935 whole entry): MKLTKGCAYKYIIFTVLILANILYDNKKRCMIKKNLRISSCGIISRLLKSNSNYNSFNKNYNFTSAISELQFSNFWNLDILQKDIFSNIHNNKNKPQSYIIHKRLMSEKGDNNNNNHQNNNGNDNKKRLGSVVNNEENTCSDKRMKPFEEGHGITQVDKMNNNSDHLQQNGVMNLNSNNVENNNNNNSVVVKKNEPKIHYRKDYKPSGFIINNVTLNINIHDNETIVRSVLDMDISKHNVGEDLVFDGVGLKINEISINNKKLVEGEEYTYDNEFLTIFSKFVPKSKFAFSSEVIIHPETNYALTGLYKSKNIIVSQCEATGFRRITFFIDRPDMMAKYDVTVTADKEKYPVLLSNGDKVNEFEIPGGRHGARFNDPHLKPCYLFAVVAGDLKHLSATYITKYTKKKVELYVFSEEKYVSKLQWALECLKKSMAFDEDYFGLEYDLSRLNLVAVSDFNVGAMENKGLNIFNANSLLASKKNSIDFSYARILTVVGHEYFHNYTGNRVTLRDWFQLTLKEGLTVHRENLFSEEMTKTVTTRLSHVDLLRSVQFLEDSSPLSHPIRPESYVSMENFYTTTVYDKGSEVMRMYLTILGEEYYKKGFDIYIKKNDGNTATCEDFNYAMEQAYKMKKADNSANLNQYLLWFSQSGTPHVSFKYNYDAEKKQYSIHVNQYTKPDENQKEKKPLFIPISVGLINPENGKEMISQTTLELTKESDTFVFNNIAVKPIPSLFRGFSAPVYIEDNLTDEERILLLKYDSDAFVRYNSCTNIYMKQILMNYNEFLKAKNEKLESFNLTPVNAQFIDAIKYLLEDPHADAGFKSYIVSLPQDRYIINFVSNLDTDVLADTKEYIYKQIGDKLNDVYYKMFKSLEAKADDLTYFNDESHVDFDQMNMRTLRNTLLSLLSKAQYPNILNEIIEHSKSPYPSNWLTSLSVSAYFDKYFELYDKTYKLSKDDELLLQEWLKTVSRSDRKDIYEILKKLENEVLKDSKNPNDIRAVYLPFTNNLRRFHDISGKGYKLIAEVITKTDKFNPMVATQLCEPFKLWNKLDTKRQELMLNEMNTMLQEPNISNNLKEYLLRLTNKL
Outline: (§1)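 Native enzyme purified from P. falciparum FcB1, diluted 10-fold in 25 mM Tris-HCl pH 7.4. Preincubated with inhibitor for 10 min at room temperature, then Leu-pNA substrate added (0.3 mM stock, Km 0.099 mM). Kinetics followed at 405 nm at room temperature. Initial velocities normalized to a no-inhibitor control. Single-point screen at 10 µM; IC50 from velocity versus inhibitor concentration curves. Bestatin used as reference.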

[2] = biological target: T2, Aminopeptidase N (Sus scrofa) (UniProt P15145); test: Inhibition of pig kidney microsomal APN at 10 uM
T2 sequence (whole entry): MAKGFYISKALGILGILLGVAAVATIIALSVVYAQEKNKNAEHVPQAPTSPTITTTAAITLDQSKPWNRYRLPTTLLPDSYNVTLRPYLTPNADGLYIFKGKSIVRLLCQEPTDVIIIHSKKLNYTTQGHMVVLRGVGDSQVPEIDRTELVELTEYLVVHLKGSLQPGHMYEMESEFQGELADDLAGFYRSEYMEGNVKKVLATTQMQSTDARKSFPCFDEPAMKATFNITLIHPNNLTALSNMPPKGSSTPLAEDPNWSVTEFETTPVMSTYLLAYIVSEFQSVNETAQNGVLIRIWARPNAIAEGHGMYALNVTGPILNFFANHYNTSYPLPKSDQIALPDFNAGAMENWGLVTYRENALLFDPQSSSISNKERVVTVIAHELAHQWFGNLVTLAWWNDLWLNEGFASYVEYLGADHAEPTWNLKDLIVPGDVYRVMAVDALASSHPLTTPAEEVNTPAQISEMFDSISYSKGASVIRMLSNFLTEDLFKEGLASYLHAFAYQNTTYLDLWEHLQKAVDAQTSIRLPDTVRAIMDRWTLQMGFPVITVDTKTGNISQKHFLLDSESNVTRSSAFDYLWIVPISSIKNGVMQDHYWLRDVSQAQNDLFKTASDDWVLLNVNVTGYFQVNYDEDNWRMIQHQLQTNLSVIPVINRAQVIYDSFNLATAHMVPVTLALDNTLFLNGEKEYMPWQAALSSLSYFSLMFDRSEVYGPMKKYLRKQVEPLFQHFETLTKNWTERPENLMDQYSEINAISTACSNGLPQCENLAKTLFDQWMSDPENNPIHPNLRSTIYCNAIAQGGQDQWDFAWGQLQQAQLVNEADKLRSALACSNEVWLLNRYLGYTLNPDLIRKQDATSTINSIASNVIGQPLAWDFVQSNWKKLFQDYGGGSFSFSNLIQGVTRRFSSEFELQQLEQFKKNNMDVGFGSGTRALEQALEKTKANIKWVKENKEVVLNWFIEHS
Outline: (§2)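 Porcine kidney microsomal APN (ammonium sulfate suspension) diluted 600-fold in 25 mM Tris-HCl pH 7.4. Preincubated with inhibitor for 10 min at room temperature, then Leu-pNA added (0.3 mM stock). Hydrolysis followed at 405 nm at room temperature. Rates normalized to a no-inhibitor control. Single point at 10 µM; IC50 from concentration-velocity curves. Bestatin used as reference.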

[3] = biological target: T3, Aminopeptidase N (Plasmodium falciparum FcB1/Columbia) (UniProt O96935); test: Inhibition of Plasmodium falciparum FcB1 M1 aminopeptidase at 10 uM; outline: as §1
T3 sequence (whole entry): T1 sequence (O96935 whole entry)

[4] = biological target: T4, Aminopeptidase N (Sus scrofa, UniProt P15145); test: Inhibition of pig kidney microsomal APN; outline: as §2
T4 sequence (P15145 whole entry): T2 sequence (whole entry)

[5] = Stability in Zucker FA/FA rat plasma at 37degC; assay type: ADME, organism-based; conditions: read-out: Stability (converted)
Outline: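 Compound at 100 µM final in male Zucker FA/FA rat plasma, stirred at 37 °C. Samples taken from 0 to 96 h, acidified with 0.14 M phosphoric acid and spiked with internal standard. Extracted three times with AcOEt and quantified by LC-MS-MS (MRM). Half-life derived.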

For `O=C(NO)C(Cc1cccc(Oc2ccccc2)c1)C(=O)N1CCC(Cc2ccccc2)CC1` (configuration not stated), the IC50 [1] was 0.248 µM, the inhibition [2] was 65% and the inhibition [3] was 97%.
`O=C(NO)C(Cc1cccc(Oc2ccccc2)c1)C(=O)NCCCCc1ccccc1` (configuration not stated) gave an IC50 [1] of 0.225 µM, an inhibition [2] of 84% and an inhibition [3] of 96%.
Compound `O=C(NO)C(Cc1cccc(Oc2ccccc2)c1)C(=O)NCc1ccccc1` (configuration not stated) has an IC50 [4] of over 10 µM, an IC50 [1] of 0.164 µM and an inhibition [2] of 79%. For the same compound, the inhibition [3] was 96%.
`O=C(NO)C(Cc1ccccc1)C(=O)NCc1ccc(Cl)cc1` (configuration not stated) showed an IC50 [1] of 0.17 µM, an inhibition [2] of 80% and an inhibition [3] of 93%.
`CC(C)CC(C(=O)NO)C(=O)NC1CCCc2ccccc21` (configuration not stated) showed an IC50 [1] of 0.109 µM.
`CC(C)CC(C(=O)NO)C(=O)N1CCC(Cc2ccccc2)CC1` (configuration not stated) showed an IC50 [1] of 0.406 µM, an inhibition [2] of 68% and an inhibition [3] of 100%.
Compound `O=C(NO)C(Cc1ccccc1)C(=O)N1CCC(Cc2ccccc2)CC1` (configuration not stated) has an IC50 [1] of 0.206 µM, an inhibition [2] of 34% and an inhibition [3] of 92%.
In the case of `O=C(NO)C(Cc1ccccc1)C(=O)NCCCc1ccccc1` (configuration not stated), the IC50 [1] is reported as 0.125 µM, the inhibition [2] is reported as 84% and the inhibition [3] is reported as 94%.
With `CC(C)CC(C(=O)NO)C(=O)NCCCc1ccccc1` (configuration not stated) the IC50 [1] was 0.79 µM, the inhibition [2] was 95% and the inhibition [3] was 98%.
With `O=C(NO)C(Cc1cccc(Oc2ccccc2)c1)C(=O)N1CCc2ccccc2C1` (configuration not stated) the IC50 [1] was 0.966 µM, the inhibition [2] was 84% and the inhibition [3] was 100%.
For `CC(C)CC(C(=O)NO)C(=O)NCCc1ccccc1` (configuration not stated), the IC50 [1] was 0.885 µM, the inhibition [2] was 105% and the inhibition [3] was 74%.
Work on `O=C(NO)C(Cc1ccccc1)C(=O)NCc1cccc2ccccc12` (configuration not stated) yielded an IC50 [1] of 0.107 µM.
For `O=C(NO)C(Cc1ccccc1)C(=O)NCCCCc1ccccc1` (configuration not stated), the IC50 [4] was over 10 µM, the IC50 [1] was 0.046 µM and the inhibition [2] was 81%. It also gave an inhibition [3] of 94%.
With `O=C(NCc1ccc(F)cc1)c1cc2ccccc2n(O)c1=O` the IC50 [4] was over 10 µM, the IC50 [1] was over 10 µM and the half-life [5] was over 48 h.
`O=C(NO)C(Cc1ccccc1)C(=O)NCc1ccccc1` (configuration not stated) gave an IC50 [1] of 0.125 µM, an inhibition [2] of 69% and an inhibition [3] of 94%.
With `Cc1ccccc1CNC(=O)C(Cc1ccccc1)C(=O)NO` (configuration not stated) the IC50 [4] was 1.31 µM, the IC50 [1] was 0.041 µM and the inhibition [2] was 85%. The inhibition [3] was 95%.
Compound `O=C(NO)/C(=C/c1ccccc1)C(=O)NCc1ccc(F)cc1` has an IC50 [4] of over 10 µM and an IC50 [1] of 0.33 µM.
For `O=C(NO)C(Cc1cccc(Oc2ccccc2)c1)C(=O)NCc1ccc(C(F)(F)F)cc1` (configuration not stated), the IC50 [1] was 0.231 µM, the inhibition [2] was 84% and the inhibition [3] was 102%.
Compound `O=C(NO)C(Cc1cccc(Oc2ccccc2)c1)C(=O)NCCCc1ccccc1` (configuration not stated) has an IC50 [1] of 0.527 µM, an inhibition [2] of 89% and an inhibition [3] of 93%.
Work on `CC(C)CC(C(=O)NO)C(=O)NCc1ccc(F)cc1` (configuration not stated) yielded an IC50 [1] of 3.9 µM, an inhibition [2] of 92% and an inhibition [3] of 85%.
Compound `O=C(NO)/C(=C\c1ccccc1)C(=O)NCCCCc1ccccc1` has an IC50 [4] of 3.24 µM and an IC50 [1] of 0.013 µM.
Compound `CC(C)CC(C(=O)NO)C(=O)NCc1ccc(Cl)cc1` (configuration not stated) has an IC50 [1] of 0.904 µM, an inhibition [2] of 99% and an inhibition [3] of 90%.
In the case of `O=C(NO)C(Cc1ccccc1)C(=O)NCC(c1ccccc1)c1ccccc1` (configuration not stated), the IC50 [1] is reported as 5.36 µM.
`CC(C)CC(C(=O)NO)C(=O)NCc1ccccc1` (configuration not stated) showed an IC50 [1] of 0.495 µM, an inhibition [2] of 39% and an inhibition [3] of 19%.
